Assay [1] has as its system Glutamate receptor 4 (Homo sapiens), P48058 [L505Y]. Description: Negative allosteric modulation of human GluA4 L505Y mutant expressed in Xenopus laevis oocytes assessed as inhibition of glutamate-induced current response at 30 uM at -40 mV holding potential by two-electrode voltage clamp method relative to glutamate alone. The format is cell-based. In outline: (§1)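 Oocyte two-electrode voltage clamp at -40 mV holding. Test compound co-applied with agonist; response given as percent of the mean of control and recovery currents to agonist alone. Agonists: 100 µM glutamate (AMPA, kainate), 100 µM GABA (GABA receptors), 100 µM glycine (glycine receptor), 100 µM serotonin (5-HT3A), 9 µM ATP (P2X), 1 µM acetylcholine (nicotinic).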

The target of assay [2] is Ionotropic glutamate receptor NMDA 1/2D (Rattus norvegicus, UniProt P35439+Q62645). Description: Negative allosteric modulation of recombinant rat GluN1/GluN2D expressed in Xenopus laevis oocytes assessed as inhibition of glutamate/glycine-induced current response at -40 mV holding potential by two-electrode voltage clamp method. The format is cell-based. In outline:
(§2)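 Oocytes recorded while the drug is co-applied with a maximally effective 100 µM glutamate plus 30 µM glycine. Response is expressed as percent of the glutamate/glycine control. IC50 comes from a Hill fit to the average composite concentration-response curve. 8-16 oocytes from 2-3 frogs per compound and receptor.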
(Two-electrode voltage clamp is typically applied to oocytes expressing channels or transporters.)

Assay [3] concerns the target T1, Glycine receptor subunit alpha-1 (Rattus norvegicus) (UniProt P07727).
T1 sequence (whole entry): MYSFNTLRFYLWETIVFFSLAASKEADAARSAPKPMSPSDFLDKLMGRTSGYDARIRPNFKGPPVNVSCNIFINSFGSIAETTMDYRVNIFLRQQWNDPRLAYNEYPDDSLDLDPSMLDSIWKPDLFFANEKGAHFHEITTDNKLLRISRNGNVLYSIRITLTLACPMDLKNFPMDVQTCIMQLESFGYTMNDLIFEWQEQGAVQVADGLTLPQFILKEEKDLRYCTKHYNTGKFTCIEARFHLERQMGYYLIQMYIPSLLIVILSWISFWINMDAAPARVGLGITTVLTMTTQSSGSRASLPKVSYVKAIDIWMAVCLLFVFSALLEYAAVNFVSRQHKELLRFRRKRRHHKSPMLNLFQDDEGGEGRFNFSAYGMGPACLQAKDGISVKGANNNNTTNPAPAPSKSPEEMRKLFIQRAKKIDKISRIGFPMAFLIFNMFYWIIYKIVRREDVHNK
Nature of the assay: Negative allosteric modulation of rat glycine alpha1 expressed in Xenopus laevis oocytes assessed as inhibition of glycine-induced current response at 30 uM at -40 mV holding potential by two-electrode voltage clamp method relative to glycine alone. The format is cell-based. The procedure, abridged: as §1

Assay [4] concerns the target Glutamate NMDA receptor; Grin1/Grin2c (Rattus norvegicus, UniProt P35439+Q00961). Description: Negative allosteric modulation of recombinant rat GluN1/GluN2C expressed in Xenopus laevis oocytes assessed as inhibition of glutamate/glycine-induced current response at -40 mV holding potential by two-electrode voltage clamp method. It counts as cell-based. The procedure, abridged: as §2

Assay [5] concerns the target Glutamate receptor ionotropic, kainate 2 (Rattus norvegicus) (UniProt P42260). Description: Negative allosteric modulation of rat GluK2 expressed in Xenopus laevis oocytes assessed as inhibition of glutamate-induced current response at 30 uM at -40 mV holding potential in presence of concanavalin A by two-electrode voltage clamp method relative to glutamate alone. The format is cell-based. The procedure, abridged:
as §1

For another assay, the species on record is Homo sapiens. Description: Negative allosteric modulation of human GluA2 R607Q mutant expressed in Xenopus laevis oocytes assessed as inhibition of glutamate-induced current response at 30 uM at -40 mV holding potential by two-electrode voltage clamp method relative to glutamate alone. It counts as cell-based. In outline: as §1
Assay [6] deals with Glutamate receptor 1 (Rattus norvegicus) (UniProt P19490). Description: Negative allosteric modulation of recombinant rat GluA1 expressed in Xenopus laevis oocytes assessed as inhibition of glutamate-induced current response at 30 uM at -40 mV holding potential by two-electrode voltage clamp method relative to glutamate alone. The format is cell-based. In outline:
as §1

Assay [7] addresses CHRNA1/CHRNB1/CHRNG/CHRND (Rattus norvegicus) (UniProt P25109+P25108+P25110+P18916). Description: Negative allosteric modulation of rat alpha1betagammadelta nACHR expressed in Xenopus laevis oocytes assessed as inhibition of acetylcholine-induced current response at 30 uM at -40 mV holding potential by two-electrode voltage clamp method relative to acetylcholine alone. It counts as cell-based. In outline:
as §1

Assay [8] is filed under the species Rattus norvegicus. Nature of the assay: Negative allosteric modulation of rat GABAA rho expressed in Xenopus laevis oocytes assessed as inhibition of GABA-induced current response at 30 uM at -40 mV holding potential by two-electrode voltage clamp method relative to GABA alone. The format is cell-based. The procedure, abridged:
as §1

The species entered for assay [9] is Rattus norvegicus. Nature of the assay: Negative allosteric modulation of rat GABAA alpha1beta2gamma2S expressed in Xenopus laevis oocytes assessed as inhibition of GABA-induced current response at 30 uM at -40 mV holding potential by two-electrode voltage clamp method relative to GABA alone. It counts as cell-based. The procedure, abridged: as §1
The target in assay [10] is T2, Ionotropic glutamate receptor NMDA 1/2D (Rattus norvegicus) (UniProt P35439+Q62645). Description: Negative allosteric modulation of recombinant rat GluN1/GluN2D expressed in Xenopus laevis oocytes assessed as residual glutamate/glycine-induced current response at 10 uM at -40 mV holding potential by two-electrode voltage clamp method relative to glutamate/glycine.
For assay [11], the target named is T3, Glutamate NMDA receptor; Grin1/Grin2c (Rattus norvegicus) (UniProt P35439+Q00961). Nature of the assay: Negative allosteric modulation of recombinant rat GluN1/GluN2C expressed in Xenopus laevis oocytes assessed as remaining glutamate/glycine-induced current response at 10 uM at -40 mV holding potential by two-electrode voltage clamp method relative to glutamate/glycine.

The target of assay [12] is T4, 5-hydroxytryptamine receptor 3A (Rattus norvegicus) (UniProt P35563).
T4 sequence (whole entry): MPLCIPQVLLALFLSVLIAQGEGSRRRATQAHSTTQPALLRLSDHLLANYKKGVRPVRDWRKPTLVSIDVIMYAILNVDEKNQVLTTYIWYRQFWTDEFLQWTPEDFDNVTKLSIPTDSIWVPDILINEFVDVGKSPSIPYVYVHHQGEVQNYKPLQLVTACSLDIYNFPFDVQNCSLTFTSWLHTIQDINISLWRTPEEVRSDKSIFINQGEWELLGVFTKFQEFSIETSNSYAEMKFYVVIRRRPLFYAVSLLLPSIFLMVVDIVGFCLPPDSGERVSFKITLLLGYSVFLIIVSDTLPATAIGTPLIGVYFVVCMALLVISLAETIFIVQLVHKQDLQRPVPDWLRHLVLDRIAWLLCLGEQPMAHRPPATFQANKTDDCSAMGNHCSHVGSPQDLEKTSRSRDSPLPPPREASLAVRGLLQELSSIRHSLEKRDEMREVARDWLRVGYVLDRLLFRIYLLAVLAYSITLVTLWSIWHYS
Description: Negative allosteric modulation of rat 5HT3A expressed in Xenopus laevis oocytes assessed as inhibition of serotonin-induced current response at 30 uM at -40 mV holding potential by two-electrode voltage clamp method relative to serotonin alone. It counts as cell-based. The procedure, abridged: as §1

Assay [13] concerns Glutamate receptor 3 (Homo sapiens), P42263 [L513Y]. Nature of the assay: Negative allosteric modulation of human GluA3 L513Y mutant expressed in Xenopus laevis oocytes assessed as inhibition of glutamate-induced current response at 30 uM at -40 mV holding potential by two-electrode voltage clamp method relative to glutamate alone. The format is cell-based. In outline: as §1

The target in assay [14] is T2, Ionotropic glutamate receptor NMDA 1/2D (Rattus norvegicus). Description: Negative allosteric modulation of recombinant rat GluN1/GluN2D expressed in Xenopus laevis oocytes assessed as inhibition of glutamate/glycine-induced current response at 30 uM at -40 mV holding potential by two-electrode voltage clamp method relative to glutamate/glycine. Conditions: values are per cent of control. The format is cell-based. In outline: as §2

The target of assay [15] is Glutamate NMDA receptor; Grin1/Grin2a (Rattus norvegicus, UniProt P35439+Q00959). Nature of the assay: Negative allosteric modulation of recombinant rat GluN1/GluN2A expressed in Xenopus laevis oocytes assessed as inhibition of glutamate/glycine-induced current response at -40 mV holding potential by two-electrode voltage clamp method. The format is cell-based. The procedure, abridged:
as §2

For assay [16], the target named is T3, Glutamate NMDA receptor; Grin1/Grin2c (Rattus norvegicus). Nature of the assay: Negative allosteric modulation of recombinant rat GluN1/GluN2C expressed in Xenopus laevis oocytes assessed as inhibition of glutamate/glycine-induced current response at 30 uM at -40 mV holding potential by two-electrode voltage clamp method relative to glutamate/glycine. It counts as cell-based. The conditions noted are these: values are per cent of control. In outline: as §2

The target in assay [17] is Glutamate NMDA receptor; Grin1/Grin2a (Rattus norvegicus) (UniProt P35439+Q00959). Nature of the assay: Negative allosteric modulation of recombinant rat GluN1/GluN2A expressed in Xenopus laevis oocytes assessed as remaining glutamate/glycine-induced current response at 6 uM at -40 mV holding potential by two-electrode voltage clamp method relative to glutamate/glycine.

The structures appear in SMILES notation. Active and inactive are the calls of the source. No cut-off for these calls is given here. Where only a bound is given, the exact number is not on record here.

Chain of Glutamate receptor ionotropic, kainate 2 (Rattus norvegicus) (P42260 whole entry): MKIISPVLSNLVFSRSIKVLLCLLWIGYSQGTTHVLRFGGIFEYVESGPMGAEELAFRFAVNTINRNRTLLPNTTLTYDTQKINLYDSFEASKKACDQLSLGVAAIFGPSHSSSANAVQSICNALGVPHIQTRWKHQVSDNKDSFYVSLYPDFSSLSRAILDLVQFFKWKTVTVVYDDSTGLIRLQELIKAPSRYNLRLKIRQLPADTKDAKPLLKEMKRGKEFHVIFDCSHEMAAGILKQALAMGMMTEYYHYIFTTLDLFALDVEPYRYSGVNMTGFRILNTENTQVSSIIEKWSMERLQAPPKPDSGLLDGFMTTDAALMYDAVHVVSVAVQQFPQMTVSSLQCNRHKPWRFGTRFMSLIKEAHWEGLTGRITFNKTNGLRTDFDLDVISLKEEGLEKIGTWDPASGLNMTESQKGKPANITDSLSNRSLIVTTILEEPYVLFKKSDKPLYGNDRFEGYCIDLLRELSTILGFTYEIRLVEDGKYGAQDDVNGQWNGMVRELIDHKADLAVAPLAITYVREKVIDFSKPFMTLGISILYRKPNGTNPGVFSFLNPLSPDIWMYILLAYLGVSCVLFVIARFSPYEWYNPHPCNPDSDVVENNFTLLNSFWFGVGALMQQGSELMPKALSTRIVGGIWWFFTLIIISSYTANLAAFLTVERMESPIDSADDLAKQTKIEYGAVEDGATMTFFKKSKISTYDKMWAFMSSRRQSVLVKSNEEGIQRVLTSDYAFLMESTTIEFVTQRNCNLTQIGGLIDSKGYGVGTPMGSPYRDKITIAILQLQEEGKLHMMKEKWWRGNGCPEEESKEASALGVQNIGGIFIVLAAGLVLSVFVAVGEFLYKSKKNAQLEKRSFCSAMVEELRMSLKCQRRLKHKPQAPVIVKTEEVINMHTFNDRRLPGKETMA
Chain of Glutamate receptor 1 (Rattus norvegicus) (P19490 whole entry): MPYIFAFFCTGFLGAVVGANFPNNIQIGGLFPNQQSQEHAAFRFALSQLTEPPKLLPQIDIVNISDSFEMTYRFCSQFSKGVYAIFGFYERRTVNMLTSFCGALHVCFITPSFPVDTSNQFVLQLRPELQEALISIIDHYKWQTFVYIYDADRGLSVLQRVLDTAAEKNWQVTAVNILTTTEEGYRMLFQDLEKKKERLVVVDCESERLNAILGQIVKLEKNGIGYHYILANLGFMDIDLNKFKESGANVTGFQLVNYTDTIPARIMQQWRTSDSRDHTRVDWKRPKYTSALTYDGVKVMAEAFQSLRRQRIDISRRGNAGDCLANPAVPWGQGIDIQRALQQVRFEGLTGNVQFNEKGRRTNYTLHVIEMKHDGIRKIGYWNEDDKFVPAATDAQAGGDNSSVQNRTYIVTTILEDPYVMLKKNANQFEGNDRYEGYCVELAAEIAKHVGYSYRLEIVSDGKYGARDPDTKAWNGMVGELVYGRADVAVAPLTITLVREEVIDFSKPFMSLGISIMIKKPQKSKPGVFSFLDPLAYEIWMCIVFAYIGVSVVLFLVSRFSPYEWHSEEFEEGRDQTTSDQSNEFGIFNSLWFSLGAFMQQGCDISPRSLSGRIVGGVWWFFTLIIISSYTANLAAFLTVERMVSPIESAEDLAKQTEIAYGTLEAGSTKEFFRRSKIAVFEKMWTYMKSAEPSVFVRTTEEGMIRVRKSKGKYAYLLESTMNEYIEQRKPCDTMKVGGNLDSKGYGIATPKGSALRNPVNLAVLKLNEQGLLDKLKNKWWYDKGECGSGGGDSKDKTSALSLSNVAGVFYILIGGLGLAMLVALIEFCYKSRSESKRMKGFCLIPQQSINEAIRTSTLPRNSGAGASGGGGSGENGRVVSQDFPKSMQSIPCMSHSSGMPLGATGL
Chain of Glutamate receptor 4 (Homo sapiens), P48058 [L505Y] (P48058 whole entry L505Y): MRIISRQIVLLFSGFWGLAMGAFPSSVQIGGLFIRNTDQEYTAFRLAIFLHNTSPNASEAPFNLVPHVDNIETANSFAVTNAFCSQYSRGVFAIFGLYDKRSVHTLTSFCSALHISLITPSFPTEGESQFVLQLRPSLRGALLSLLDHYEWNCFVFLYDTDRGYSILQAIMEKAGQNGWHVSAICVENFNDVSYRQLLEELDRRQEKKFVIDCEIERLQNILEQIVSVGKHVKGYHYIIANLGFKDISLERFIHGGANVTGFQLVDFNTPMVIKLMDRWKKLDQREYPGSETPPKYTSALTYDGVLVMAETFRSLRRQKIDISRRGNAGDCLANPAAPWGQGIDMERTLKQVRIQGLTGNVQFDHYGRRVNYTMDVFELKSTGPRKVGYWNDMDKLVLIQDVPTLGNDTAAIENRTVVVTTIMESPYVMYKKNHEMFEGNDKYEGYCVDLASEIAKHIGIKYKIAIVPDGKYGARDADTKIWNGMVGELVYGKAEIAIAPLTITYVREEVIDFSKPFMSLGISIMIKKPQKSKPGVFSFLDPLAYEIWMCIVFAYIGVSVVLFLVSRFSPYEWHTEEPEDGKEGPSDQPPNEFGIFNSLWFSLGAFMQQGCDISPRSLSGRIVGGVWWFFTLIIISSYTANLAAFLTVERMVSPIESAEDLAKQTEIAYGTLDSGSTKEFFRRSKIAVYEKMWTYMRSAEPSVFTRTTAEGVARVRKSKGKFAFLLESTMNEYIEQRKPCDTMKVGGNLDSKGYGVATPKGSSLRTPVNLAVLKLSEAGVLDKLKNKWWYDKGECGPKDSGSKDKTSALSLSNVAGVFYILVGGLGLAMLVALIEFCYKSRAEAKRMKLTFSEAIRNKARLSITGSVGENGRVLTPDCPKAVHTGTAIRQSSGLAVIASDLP
Chain of Glutamate receptor 3 (Homo sapiens), P42263 [L513Y] (P42263 whole entry L513Y): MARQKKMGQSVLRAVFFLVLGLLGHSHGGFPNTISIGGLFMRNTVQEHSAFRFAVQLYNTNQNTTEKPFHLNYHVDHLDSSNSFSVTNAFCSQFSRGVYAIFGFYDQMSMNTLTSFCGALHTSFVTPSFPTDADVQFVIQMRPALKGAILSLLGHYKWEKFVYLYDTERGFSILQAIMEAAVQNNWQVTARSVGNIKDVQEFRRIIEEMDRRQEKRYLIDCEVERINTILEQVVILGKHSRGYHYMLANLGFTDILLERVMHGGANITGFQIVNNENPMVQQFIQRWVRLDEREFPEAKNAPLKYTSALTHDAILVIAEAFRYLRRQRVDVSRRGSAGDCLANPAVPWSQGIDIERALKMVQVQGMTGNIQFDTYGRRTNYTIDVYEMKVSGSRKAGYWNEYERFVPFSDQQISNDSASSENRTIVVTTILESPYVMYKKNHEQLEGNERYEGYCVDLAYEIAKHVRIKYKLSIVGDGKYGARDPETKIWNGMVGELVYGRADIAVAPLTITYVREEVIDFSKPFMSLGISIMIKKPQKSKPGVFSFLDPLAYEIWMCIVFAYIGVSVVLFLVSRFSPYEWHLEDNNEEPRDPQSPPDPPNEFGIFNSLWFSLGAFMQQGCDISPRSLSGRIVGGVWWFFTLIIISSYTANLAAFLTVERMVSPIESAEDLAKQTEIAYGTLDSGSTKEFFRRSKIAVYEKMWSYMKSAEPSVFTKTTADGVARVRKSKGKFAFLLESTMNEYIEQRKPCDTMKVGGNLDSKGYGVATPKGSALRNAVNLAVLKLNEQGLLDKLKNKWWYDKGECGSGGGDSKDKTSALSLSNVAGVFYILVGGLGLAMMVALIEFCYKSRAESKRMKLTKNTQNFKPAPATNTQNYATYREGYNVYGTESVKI

For the compound `CCN(CC)C(=O)Oc1ccc(C(=O)Nc2cccc3cc[nH]c23)cc1`, the inhibition entry (in assay [1]; in assay [5]; in the assay listed under Homo sapiens; in [6]; in the assay listed under Rattus norvegicus [8]; in the assay listed under Rattus norvegicus [9]) was “Active” in each case. Also, the inhibition entry in [13] was “Active”. The concentration for half-maximal inhibition (IC50) in [2] was found to be 2.2 µM; in assay [4] it was 3.7 µM. For the same compound, the inhibition result in [3], in assay [7] and in [12] was “inactive” throughout. The results for the residual activity in assay [10] and in [11] were 16% and 24%, respectively.

Regarding `O=C(NNC(=O)c1ccc(CNS(=O)(=O)c2ccc(F)c(Cl)c2)cc1)c1ccccc1`, the residual activity in [14] is under 15%; in assay [16], under 15%; in assay [10] it was 88%; in [11], 95%; in assay [17], 5.1%. In assay [15], the IC50 was 0.17 µM.

For orientation: IC50 means the concentration needed to halve the response being measured.
